# Hits are enriched below; roughly 1.8% of the tested compounds scored in any of these assays.
# HNF4A DNA FP = change in binding of human HNF4A to DNA, primary screen, biochemical, fluorescence polarization, FITC-DNA | Hepatocyte nuclear factor 4-alpha (Homo sapiens), P41235 | activity change, % at 10 µM | hit rate 0.3% among 360,000 | AID 1224865, 2016 | 1 h; in the data active = activity change above about 30%, passing the limit was not always enough
# SUMO HTRF inh = inhibitors of in vitro SUMOylation cascade, primary screen, biochemical, HTRF, uHTS. HTRF SUMOylation assay, SAE1/SAE2 + UBC9. hit rate 0.36% among 290,000. inhibition, % at 35 µM. SUMO-conjugating enzyme UBC9 (Homo sapiens), P63279; in the data active = inhibition above about 50%, passing the limit was not always enough; inconclusive = no clear call, values can overlap the other calls
# CSN deneddyl inh = inhibitors of CSN-mediated cullin deneddylation, primary screen, biochemical, fluorescence polarization, uHTS. Purified CSN, SCF-Nedd8-OG deneddylation. inhibition, % at 12.5 µM. hit rate 0.38% among 360,000. AID 651999, 2013;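 active = pattern-corrected inhibition above about 35%, with an unprinted fluorescence ratio check between 0.5 and 1.5, limit read from the data, passing the limit was not always enough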
# Target sequence (Q92905 whole entry, looked up, one chain of several): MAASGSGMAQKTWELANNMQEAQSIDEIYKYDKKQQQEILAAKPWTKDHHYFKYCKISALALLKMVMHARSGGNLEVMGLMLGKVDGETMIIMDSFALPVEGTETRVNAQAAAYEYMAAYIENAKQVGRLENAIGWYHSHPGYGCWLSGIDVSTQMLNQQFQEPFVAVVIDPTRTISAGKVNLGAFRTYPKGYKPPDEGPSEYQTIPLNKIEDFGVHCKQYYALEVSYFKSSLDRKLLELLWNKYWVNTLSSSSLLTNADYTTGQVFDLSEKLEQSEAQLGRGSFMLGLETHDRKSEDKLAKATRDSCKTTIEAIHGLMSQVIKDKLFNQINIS
#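 Assay system: HEK293T-derived human Csn5 enzyme; quantity: 0.24 nM enzyme; medium: Tris/NaCl/DTT buffer, pH 7.5; also added: substrate SCFSkp2-Nedd8OG, 10 nM; doses: 12.5 µM compound; schedule: 90 min reaction at room temperature; signal: FP; read-out: % inhibition of substrate cleavage by Csn5; benchmarks: substrate-only high control, full reaction low control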
# SENP1 inh = human SENP1 catalytic domain inhibitors, primary screen, biochemical, FRET, uHTS. AID 624204, 2012. hit rate 0.21% among 360,000. inhibition, % at 10 µM. recombinant SENP1 catalytic domain, CyPet-SUMO1-YPet FRET cleavage;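 active = inhibition at least 30% at 10 µM, raw YFP signal under a set limit, fluorescence ratio 0.5 to 1.5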
#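 Compound: 10 µM single point, 0.5% DMSO; Test system: hSENP1 catalytic domain, recombinant; Timing: 50 min reaction at room temperature; Technique: FRET, CFP and YFP emission; Control set: no-enzyme wells low, DMSO-plus-enzyme wells high control.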
# TPT1 inh = Candida albicans TPT1 enzyme inhibitors, primary screen, biochemical, fluorescence polarization; recombinant caTPT1, FP RNA substrate dephosphorylation; inhibition, % at 5 µM; hit rate 0.81% among 300,000;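 active = inhibition above the mean of all tested compounds plus 3 SD, set per screening campaign, cut at about 24% in these data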
# Rpn11 inh = Rpn11 (PSMD14) deubiquitinase inhibitors, primary screen, biochemical, fluorescence polarization, uHTS; human 26S proteasome, Ub4-pepOG fluorescence polarization; 20S core pre-blocked with epoxomicin; calls only at 20 µM; 26S proteasome non-ATPase regulatory subunit 14 (Homo sapiens), O00487; AID 588493, 2011; hit rate 0.59% among 360,000;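 active = inhibition at 20 µM, scaled to each plate's controls, above about 33%, limit read from the data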
# Target sequence (O00487 whole entry, looked up): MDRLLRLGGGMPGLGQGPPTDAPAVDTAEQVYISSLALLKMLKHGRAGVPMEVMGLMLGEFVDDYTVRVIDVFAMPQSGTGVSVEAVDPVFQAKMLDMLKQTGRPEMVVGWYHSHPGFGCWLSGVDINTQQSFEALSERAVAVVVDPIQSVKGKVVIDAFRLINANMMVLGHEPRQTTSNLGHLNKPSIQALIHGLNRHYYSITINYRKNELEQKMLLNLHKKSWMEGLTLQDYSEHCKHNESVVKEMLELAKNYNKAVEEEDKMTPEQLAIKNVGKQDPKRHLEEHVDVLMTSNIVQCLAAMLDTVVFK
# TPT1 inh confirm = Candida albicans TPT1 inhibitors, confirmation, biochemical, fluorescence polarization, triplicate; recombinant caTPT1, RNase T1 coupled; inhibition, % at 5 µM; shares compounds with TPT1 inh; hit rate 74% among 2,400;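 active = inhibition above the primary screen limit, the mean inhibition of all tested compounds plus 3 SD, cut at about 25% in these data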
# RNase T1 inh = RNase T1 inhibitors, counter-screen for TPT1 inhibitor project, biochemical, fluorescence polarization; shares compounds with TPT1 inh; RNase T1 cleavage, 1536-well; inhibition, % at 5 µM; hit rate 83% among 2,400; AID 2153, 2009;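 active = inhibition above the solvent-only control well mean plus 3 SD, limit set per screening run, cut at about 23% in these data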;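 also: inhibitors block cleavage so intact labeled substrate keeps polarization high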
# Numbers stand for hits; – = inactive; ? = inconclusive; · = no result shown.
SMILES,HNF4A DNA FP,SUMO HTRF inh,CSN deneddyl inh,SENP1 inh,TPT1 inh,Rpn11 inh,others
CC(C)Oc1cccc(C(=O)C2CCCN(Cc3ccon3)C2)c1 (stereo not given),–,–,–,–,–,–,
O=c1[nH]c(O)c(C=Nc2ccccc2Oc2ccccc2)c(=O)[nH]1,–,–,48,–,–,–,
O=C1NC(=O)C(=Cc2ccccc2[N+](=O)[O-])C(=O)N1,–,·,–,–,·,–,
C[n+]1c(-c2ccccc2)c2cc(N)ccc2c2ccc(N)cc21,–,101,–,–,–,–,
CCOC(=O)CC(SP1(=S)OCC2(CC=CCC2)CO1)C(=O)OCC (stereo not given),–,·,–,–,·,–,
O=c1[nH]sc2cc(F)ccc12,–,–,–,–,·,–,
O=C(COc1ccccc1)N1CCN(C2CCCC2)CC1,40,–,–,–,–,–,
CCCCn1c(N)c(C(=O)NCCN2CCOCC2)c2nc3ccccc3nc21,–,–,36,–,–,–,
Cc1cc2c(C(C)C)c(O)c(O)c(C=O)c2c(O)c1-c1c(C)cc2c(C(C)C)c(O)c(O)c(C=O)c2c1O,–,95,–,–,·,–,
O=C1CN(O)C(c2ccccc2)=c2cc(Br)ccc2=N1,–,–,–,–,–,–,
CCN1C[C@]2(COC)CC[C@H](O)[C@@]34C5C[C@H]6[C@H](O)C5[C@](O)(C[C@H]6OC)[C@@H]([C@H](OC)C23)[C@@H]14 (stereo not given in full),–,·,–,–,–,–,
O=C1NC(=O)C(=C/C=C/c2coc3ccc(Br)cc3c2=O)C(=O)N1,·,–,·,·,39,·,
O=c1[nH]c(=S)n(Cc2ccc(F)cc2)c(O)c1C=NCCCn1ccnc1,–,–,–,–,–,–,
COc1ccc(-c2nc3ccc(C(=O)N4CCC5(CC4)OCCO5)cc3nc2-c2ccc(OC)cc2)cc1,–,·,–,–,–,–,
NS(=O)(=O)c1ccc(-c2ccc(C=C3C(=O)NC(=S)NC3=O)o2)cc1,·,–,·,·,36,·,
O=C1NC(=O)C(=Cc2cc3c(cc2[N+](=O)[O-])OCO3)C(=O)N1,–,99,–,–,–,–,
Cc1cc(C=C2C(=O)NC(=S)NC2=O)c(C)n1-c1ccc2c(c1)OCO2,–,79,–,–,–,–,
Cc1ccsc1C(=O)C1CCCN(Cc2cnc(N3CCOCC3)s2)C1 (stereo not given),–,–,101,–,–,–,
Cc1cccc(OP(N)(N)=O)c1C,–,–,115,–,–,–,
O=C1NC(=O)N(Cc2ccco2)C(=O)/C1=C/c1cccn1CCOc1ccccc1Cl,–,66,–,–,–,–,
Cc1cc(C=C2C(=O)NC(=O)NC2=O)c(C)n1-c1ccc2c(c1)OCO2,–,–,–,–,–,–,
CC(C)(C)n1nnnc1C(c1ccnc2ccccc12)N1CCC2(CC1)C(=O)NCN2c1ccccc1 (stereo not given),–,·,123,–,·,–,
C=CCn1c(O)c(C(CC)=NCCN2CCN(C(=S)NC)CC2)c(=O)[nH]c1=O,–,–,–,–,–,–,
COc1cccc(OCc2cc(C(=O)N3C[C@H]4C[C@@H](C3)c3cccc(=O)n3C4)no2)c1,–,–,–,–,·,–,
CN1CCN(c2ccc3nccnc3c2)CC1,–,58,–,–,–,–,
SMILES,HNF4A DNA FP,SUMO HTRF inh,CSN deneddyl inh,SENP1 inh,TPT1 inh,Rpn11 inh,others
CC(C(=O)Nc1ccc(Br)cc1C(=O)c1ccccc1)N1CCCCC1 (stereo not given),–,–,–,–,–,–,
COc1ccc2c(c1)NP(=S)(Oc1ccccc1)N2 (stereo not given),–,53,–,–,–,–,
CCCCn1c(NC(=O)c2ccc(Br)o2)c(C(=O)OCC)c2nc3ccccc3nc21,–,100,–,–,–,–,
CCOc1cc(-c2nc3c(C)cccn3c2NCC2CCCO2)ccc1O (stereo not given),–,52,–,–,–,–,
CN(C)CCN=Cc1c(O)n(Cc2ccc3c(c2)OCO3)c(=S)[nH]c1=O,–,–,–,–,–,–,
CCN(CC)c1ccc(/C=C2/C(=O)NC(=O)N(CC3CCCO3)C2=O)cc1 (stereo not given),–,–,–,–,–,–,
NC1C2CN3CCN(C2)CC1(c1ccccc1)C3 (stereo not given),75,–,–,–,–,–,
CCCCCCNC(=O)N[C@H](Cc1ccc(O)cc1)C(=O)NCCC[C@H]1CN2C(=NC[C@H]2CCC)N1CC1CCC1,·,–,·,·,–,·,
CC(C)n1c(=O)c(C=Nc2ccc(S(N)(=O)=O)cc2)c(O)n(Cc2ccco2)c1=O,–,–,–,–,42,–,TPT1 inh confirm=–;RNase T1 inh=–
C/C(O)=C(\C#N)C(=O)Nc1cc(Br)ccc1Br,–,·,–,–,–,–,
C=CCn1c(O)c(C(C)=NCCC2=CCCCC2)c(=O)[nH]c1=O,–,–,–,–,–,–,
Cc1ccsc1C(=O)C1CCCN(Cc2cnc(N(C)C)s2)C1 (stereo not given),·,–,·,·,–,·,
Cc1cccc(C)c1-n1nnnc1C(C1CC1)N1CCC2(CC1)C(=O)NCN2c1ccccc1 (stereo not given),–,·,–,–,·,–,
O=c1[nH]c2ccccc2n1C1CCN(C(CCc2ccccc2)c2nnnn2C2CCCC2)CC1 (stereo not given),–,·,106,–,·,–,
COc1ccc2c(c1O)C13CCN(C)C(C2)C1CCC(=O)C3 (stereo not given),–,·,–,–,–,–,
Cn1c(O)c(/C=N/N2CCOCC2)c(=O)n(-c2ccccc2)c1=S,–,–,–,–,–,–,
N#C/C(=C(/O)c1ccc(S(=O)(=O)N(CCCl)CCCl)cc1)c1nc2ccccc2[nH]1,–,53,–,–,–,–,
CN1OC[C@@H]2CN[C@H](c3ccc(Br)cc3)C[C@@H]21,–,·,–,–,·,–,
O=C1NC(=O)N(c2ccccc2)C(=O)/C1=C\c1ccc([N+](=O)[O-])s1,·,55,·,·,–,·,

# Compound activity deposited in PubChem by several laboratories.
